Source: ChEMBL document CHEMBL5154784, “Design, Synthesis, Biological Evaluation, and Computational Studies of Novel Ureidopropanamides as Formyl Peptide Receptor 2 (FPR2) Agonists to Target the Resolution of Inflammation in Central Nervous System Disorders” (J Med Chem, 2022)

Assays:
[1] = test system: Microglia; assay: Anti-inflammatory activity against Sprague-Dawley rat primary microglial cells assessed as reduction in IL-10 expression at 0.1 uM incubated for 1 hr by ELISA method (reference value: 100 +/- 3.9 %); assay type: functional; design: scale not given: the % may be the effect or the level left
[2] = Antiinflammatory activity against Sprague-Dawley rat primary microglial cells assessed as reduction in IL-6 expression at 0.1 uM incubated for 1 hr by ELISA method (reference value: 100 +/- 2.16 %); assay type: functional, Microglia; design: scale not given: the % may be the effect or the level left
[3] = Antiinflammatory activity against Sprague-Dawley rat primary microglial cells assessed as reduction in IL-1beta expression at 0.1 uM incubated for 1 hr by ELISA method (reference value: 100 +/- 13 %); assay type: functional, Microglia; design: scale not given: the % may be the effect or the level left
[4] = Antiinflammatory activity against Sprague-Dawley rat primary microglial cells assessed as reduction in TNF-alpha expression at 0.1 uM incubated for 1 hr by ELISA method (reference value: 100 +/- […]); assay type: functional, Microglia; design: scale not given: the % may be the effect or the level left
[5] = molecular target: T1, N-formyl peptide receptor 2 (Homo sapiens) (UniProt P25090); assay: Agonist activity at human FPR2 transfected in HL-60 cells assessed as induction of intracellular calcium ions mobilization using WKYMVM as substrate preincubated for 10 mins followed by substrate addition and measured every 5 seconds for 240 secs by Fluo-4-AM dye based fluorescent assay relative to control; assay type: functional, cell-based; details: filed as agonist
T1 sequence (whole entry): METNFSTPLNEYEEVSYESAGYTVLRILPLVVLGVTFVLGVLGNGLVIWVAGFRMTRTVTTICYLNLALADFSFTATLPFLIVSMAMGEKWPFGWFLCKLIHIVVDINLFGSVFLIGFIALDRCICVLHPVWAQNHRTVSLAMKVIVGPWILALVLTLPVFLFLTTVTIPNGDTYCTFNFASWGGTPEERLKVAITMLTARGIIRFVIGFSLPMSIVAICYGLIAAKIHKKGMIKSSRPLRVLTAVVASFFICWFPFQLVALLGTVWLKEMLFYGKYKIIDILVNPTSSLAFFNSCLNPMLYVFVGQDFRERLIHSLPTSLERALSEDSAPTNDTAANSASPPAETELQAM

[6] = molecular target: T2, N-formyl peptide receptor 2 (Homo sapiens, UniProt P25090); assay: Agonist activity at human FPR2 transfected in human HL-60 cells assessed as increase in calcium mobilization measured every 5 seconds for 240 secs by Fluo-4-AM dye based fluorescence assay; assay type: functional, cell-based
T2 sequence (P25090 whole entry): T1 sequence (whole entry)

[7] = Cytotoxicity against mouse N9 cells assessed as reduction in cell viability incubated for 48 hrs by MTT assay; assay type: toxicity, cell-based
In short: (§1)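 MTT 0.5 mg/mL added for 3–4 h at 37 °C, formazan dissolved in DMSO/EtOH 1:1, absorbance read at 570 and 630 nm. Mean ± SD from at least two to three experiments in triplicate.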

[8] = molecular target: T3, fMet-Leu-Phe receptor (Homo sapiens, UniProt P21462); assay: Agonist activity at human FPR1 transfected in human HL-60 cells assessed as increase in calcium mobilization measured every 5 seconds for 240 secs by Fluo-4-AM dye based fluorescence assay; assay type: functional, cell-based
T3 sequence (P21462 whole entry): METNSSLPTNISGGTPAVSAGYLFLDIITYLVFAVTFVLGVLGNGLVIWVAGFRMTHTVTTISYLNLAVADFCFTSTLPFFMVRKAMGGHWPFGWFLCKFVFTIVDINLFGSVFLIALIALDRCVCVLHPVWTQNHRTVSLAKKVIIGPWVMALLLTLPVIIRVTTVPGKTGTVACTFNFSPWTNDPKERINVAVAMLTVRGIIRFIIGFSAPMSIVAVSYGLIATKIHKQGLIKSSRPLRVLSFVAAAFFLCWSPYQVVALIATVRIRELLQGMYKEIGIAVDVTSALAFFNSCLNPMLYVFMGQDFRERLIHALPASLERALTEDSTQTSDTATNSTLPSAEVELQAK

[9] = Metabolic stability in rat liver microsomes assessed as compound remaining at 10 uM preincubated for 10 mins followed by NADPH addition and measured after 30 mins by HPLC analysis; assay type: ADME, Microsome; details: time 40 min, read-out: Stability
In short: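 Rat liver microsomes (1.0 mg/mL protein), compound 10 μM final in 100 mM potassium phosphate pH 7.4, pre-incubated 10 min at 37 °C, then NADPH regenerating system added. After 30 min, % parent remaining by HPLC-DAD (C18, MeOH/H2O 80:20) versus incubation without NADPH system.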

[10] = molecular target: T2, N-formyl peptide receptor 2; assay: Antagonist activity at human FPR2 transfected in human HL-60 cells assessed as inhibition of WKYMVM-induced intracellular calcium mobilization preincubated for 10 mins followed by WKYMVM addition measured every 5 seconds for 240 secs by Fluo-4-AM dye based fluorescence assay; assay type: functional, cell-based
In short: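 Fluo-4-loaded FPR2-HL60 cells pre-incubated 10 min with compound (1% DMSO final), then challenged with 5 nM WKYMVM. Maximum change over baseline taken as response. IC50 by four-parameter logistic regression of at least 5–6 point curves.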

[11] = Cytotoxicity against mouse N9 cells assessed as reduction in cell viability at 1 to 100 uM incubated for 48 hrs by MTT assay relative to control; assay type: toxicity, cell-based; details: n9, 48 h, dose 1-100 µM; in short: as §1
[12] = Cytotoxicity against mouse N9 cells assessed as reduction in cell viability by measuring LDH release at 0.5 to 5 uM incubated for 24 hrs by LDH assay; assay type: toxicity, cell-based; details: n9, 24 h, dose 0.5-5 µM
In short: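 N9 cells (2 × 10^4/well) given compound at 0.5 or 5 μM, alone or with LPS (E. coli O111:B4, 100 ng/mL) added 30 min later, for 24 h at 37 °C. Released LDH measured in supernatant (30 min, room temperature, 490/630 nm). Expressed as % of untreated cells, mean ± SEM, at least three experiments in triplicate.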

[13] = molecular target: T3, fMet-Leu-Phe receptor; assay: Antagonist activity at human FPR1 transfected in human HL-60 cells assessed as inhibition of fMLF-induced intracellular calcium mobilization preincubated for 10 mins followed by fMLF addition and measured every 5 seconds for 240 secs by Fluo-4-AM dye based fluorescence assay; assay type: functional, cell-based
[14] = Neurotoxicity against Sprague-Dawley rat primary microglial cells assessed as reduction in cell viability by measuring LDH release at 0.1 uM incubated for 24 hrs by LDH assay; assay type: toxicity, cell-based; details: microglia
In short: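 Sprague–Dawley rat neonatal cortical microglia (>95% Iba-1+), switched to 1% FBS medium 1 h before treatment. Compound 0.1 μM for 1 h, then LPS 100 ng/mL for 24 h; WRW4 10 μM given 30 min before in some sets, 0.1% vehicle. Supernatant LDH read at 540 nm, % of vehicle controls, mean ± SEM.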

Efficacy [5] | EC50 [6] | EC50 [8] | remaining at 0.5 h, 10 µM [9] | IC50 [10] | Compound | EC50 at 48 h [7] | other results
– | – | – | – | – | H-WRWWWW-NH2 | – | Activity [1]: 103%; Activity [2]: 108%; Activity [3]: 103%; Activity [4]: 121%
45% | 7.2 µM | 5.6 µM | 72% | – | N#Cc1ccc(C[C@@H](NC(=O)Nc2ccc(F)cc2)C(=O)N2Cc3ccc(F)cc3C2)cc1 | 9.44 µM | –
– | 13.4 µM | – | 25% | 49.3 µM | N#Cc1ccc(C[C@@H](NC(=O)Nc2ccc(F)cc2)C(=O)N2CCCCC2)cc1 | – | –
70% | 1.7 µM | 3.3 µM | – | 4.4 µM | N#Cc1ccc(C[C@H](NC(=O)Nc2ccc(F)cc2)C(=O)N2Cc3ccc(F)cc3C2)cc1 | 18.2 µM | –
– | 19.3 µM | – | 15% | – | N#Cc1ccc(C[C@@H](NC(=O)Nc2ccc(F)cc2)C(=O)N2Cc3ccccc3C2)cc1 | – | –
– | – | – | 62% | – | N#Cc1ccc(C[C@@H](NC(=O)Nc2ccc(F)cc2)C(=O)N2CCC(F)(F)CC2)cc1 | > 100 µM | Activity [11]: 40%
– | 1.6 µM | – | 34% | 0.6 µM | CC1(C)CN(C(=O)[C@H](Cc2ccc(C#N)cc2)NC(=O)Nc2ccc(F)cc2)Cc2cc(F)ccc21 | – | –
– | 1.1 µM | – | 10% | 1.2 µM | N#Cc1ccc(C[C@@H](NC(=O)Nc2ccc(F)cc2)C(=O)N2CCc3cccnc32)cc1 | – | –
– | 0.34 µM | – | 31% | 4.4 µM | N#Cc1ccc(C[C@H](NC(=O)Nc2ccc(F)cc2)C(=O)N2Cc3ccccc3C2)cc1 | – | Activity [12]: Non-Toxic
80% | 19.5 µM | – | 67% | 30.1 µM | N#Cc1ccc(C[C@H](NC(=O)Nc2ccc(F)cc2)C(=O)N2CCC(F)(F)CC2)cc1 | > 100 µM | Activity [11]: 9%
105% | 0.17 µM | 0.78 µM | 85% | 0.35 µM | N#Cc1ccc(C[C@H](NC(=O)Nc2ccc(F)cc2)C(=O)NC2CCCCNC2=O)cc1 (some centres not stated) | > 100 µM | Activity [11]: 53%; Activity [12]: Non-Toxic; IC50 [13]: 3.5 µM
– | 0.62 µM | – | 14% | 0.24 µM | N#Cc1ccc(C[C@@H](NC(=O)Nc2ccc(F)cc2)C(=O)N2CCc3ccc(F)cc3C2)cc1 | – | –
– | – | – | – | – | N#Cc1ccc(C[C@H](NC(=O)Nc2ccc(F)cc2)C(=O)NCC2(c3ccc(F)c(Cl)c3)CC2)cc1 | 3.26 µM | Activity [12]: Non-Toxic
120% | 0.27 µM | 1.2 µM | 10% | 0.013 µM | N#Cc1ccc(C[C@H](NC(=O)Nc2ccc(F)cc2)C(=O)N2CCCc3ccccc32)cc1 | 14.7 µM | Activity [12]: Toxic; IC50 [13]: 24.2 µM
105% | 5.2 µM | 26.4 µM | 61% | 16.5 µM | N#Cc1ccc(C[C@@H](NC(=O)Nc2ccc(F)cc2)C(=O)N2CCCC2)cc1 | > 100 µM | Activity [11]: 59%; IC50 [13]: 43.9 µM
– | 6.9 µM | – | 65% | 16.4 µM | CC1(C)CN(C(=O)[C@@H](Cc2ccc(C#N)cc2)NC(=O)Nc2ccc(F)cc2)c2ccccc21 | – | –
175% | 0.25 µM | 0.44 µM | 7% | 0.012 µM | N#Cc1ccc(C[C@@H](NC(=O)Nc2ccc(F)cc2)C(=O)N2CCCc3ccccc32)cc1 | 13.7 µM | IC50 [13]: 17.4 µM
– | 0.16 µM | – | 14% | 0.14 µM | N#Cc1ccc(C[C@H](NC(=O)Nc2ccc(F)cc2)C(=O)N2CCc3cccnc32)cc1 | – | –
– | 0.98 µM | – | – | 12 µM | N#Cc1ccc(C[C@H](NC(=O)Nc2ccc(F)cc2)C(=O)N2CCCCC2)cc1 | – | –
– | 1.3 µM | – | 4% | 3.5 µM | N#Cc1ccc(C[C@@H](NC(=O)Nc2ccc(F)cc2)C(=O)N2CCc3ccccc3C2)cc1 | – | –
– | 2.3 µM | – | – | 2.7 µM | CC1(C)CN(C(=O)[C@H](Cc2ccc(C#N)cc2)NC(=O)Nc2ccc(F)cc2)c2ccccc21 | – | –
– | 0.45 µM | – | 8% | 0.26 µM | N#Cc1ccc(C[C@H](NC(=O)Nc2ccc(F)cc2)C(=O)N2CCc3ccc(F)cc3C2)cc1 | – | –
– | 0.24 µM | – | 6% | 0.03 µM | N#Cc1ccc(C[C@H](NC(=O)Nc2ccc(F)cc2)C(=O)N2CCc3ccccc3C2)cc1 | – | Activity [12]: Non-Toxic
110% | 0.16 µM | 4.8 µM | 19% | 0.21 µM | N#Cc1ccc(C[C@H](NC(=O)Nc2ccc(F)cc2)C(=O)N2CCc3cc(F)ccc32)cc1 | 29.4 µM | Activity [12]: Non-Toxic
140% | 1 µM | 4.2 µM | 78% | 3.8 µM | N#Cc1ccc(C[C@@H](NC(=O)Nc2ccc(F)cc2)C(=O)NC2CCCCNC2=O)cc1 (some centres not stated) | > 100 µM | Activity [11]: 36%; IC50 [13]: 40.4 µM
100% | 3.1 µM | 15.3 µM | – | 6.4 µM | N#Cc1ccc(C[C@H](NC(=O)Nc2ccc(F)cc2)C(=O)N2CCCC2)cc1 | > 100 µM | Activity [11]: 55%; IC50 [13]: 33.8 µM
90% | 0.41 µM | 1.8 µM | – | 3.4 µM | N#Cc1ccc(C[C@@H](NC(=O)Nc2ccc(F)cc2)C(=O)N2CCc3cc(F)ccc32)cc1 | 23.8 µM | –
– | – | – | 28% | – | N#Cc1ccc(C[C@@H](NC(=O)Nc2ccc(F)cc2)C(=O)N2CCc3ccc(F)cc32)cc1 | – | Activity [12]: Toxic

Compound | Efficacy [5] | EC50 [6] | EC50 [8] | remaining at 0.5 h, 10 µM [9] | IC50 [10] | EC50 at 48 h [7] | other results
N#Cc1ccc(C[C@@H](NC(=O)Nc2ccc(F)cc2)C(=O)N2CCc3ccccc32)cc1 | – | 5.6 µM | – | 14% | 3.9 µM | – | –
N#Cc1ccc(C[C@H](NC(=O)Nc2ccc(F)cc2)C(=O)N2CCc3ccccc32)cc1 | – | 0.026 µM | – | 22% | 0.01 µM | – | Activity [12]: Non-Toxic; Activity [14]: Non-Toxic
